{
  "source": "ChEMBL document CHEMBL1154792",
  "about": "“chi-Conopeptide pharmacophore development: toward a novel class of norepinephrine transporter inhibitor (Xen2174) for pain” (J Med Chem, 2009)",
  "species_on_record": "Rattus norvegicus",
  "assay": "Toxicity in CCI rat pain model assessed as side effects",
  "assay_type": "organism-based",
  "conditions": "in vivo",
  "outline": "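Rats with unilateral sciatic chronic constriction injury received a single intrathecal bolus via an implanted cannula 14 days after surgery, with morphine and vehicle as comparators. Compound-related behavioural observations were recorded alongside von Frey paw-withdrawal testing. Three animals per analogue.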",
  "data": [
    {"smiles": "CC(C)C[C@@H]1NC(=O)[C@H](CCCCN)NC(=O)[C@H](Cc2ccc(O)cc2)NC(=O)CNC(=O)[C@@H]2CSSC[C@H](NC1=O)C(=O)N[C@@H](Cc1cnc[nH]1)C(=O)N1CC[C@H](O)[C@H]1C(=O)N[C@H](C(=O)O)CSSC[C@H](NC(=O)[C@@H](NC(=O)CNC(=O)[C@@H](N)CC(N)=O)C(C)C)C(=O)N2", "values": [
      {"measurement": "Activity", "value": "Toxic"}
    ]}
  ]
}
